Results: ChEMBL document CHEMBL1681746, “N-benzylimidazole carboxamides as potent, orally active stearoylCoA desaturase-1 inhibitors” (Bioorg Med Chem Lett, 2011)
One block for each compound: values may come before it.

Columns and labels:
[1] = biological target: T1, Acyl-CoA desaturase 1 (Rattus norvegicus, UniProt P07308); test: Inhibition of rat liver SCD1 using [3H]-stearoylCoA
T1 sequence (P07308 whole entry): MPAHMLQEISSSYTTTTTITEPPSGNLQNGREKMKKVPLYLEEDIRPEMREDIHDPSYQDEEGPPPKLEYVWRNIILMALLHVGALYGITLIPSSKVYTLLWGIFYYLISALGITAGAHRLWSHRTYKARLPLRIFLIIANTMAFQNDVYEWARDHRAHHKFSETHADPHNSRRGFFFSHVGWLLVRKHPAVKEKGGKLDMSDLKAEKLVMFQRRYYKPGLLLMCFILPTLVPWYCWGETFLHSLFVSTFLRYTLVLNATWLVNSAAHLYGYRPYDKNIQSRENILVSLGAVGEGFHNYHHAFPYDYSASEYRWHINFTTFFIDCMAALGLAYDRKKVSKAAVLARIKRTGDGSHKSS

[2] = Intrinsic clearance in human liver microsomes assessed per mg of protein; format: ADME, Microsome
[3] = Clearance in rat; format: ADME, organism-based; conditions: in vivo
[4] = Volume of distribution at steady state in rat; format: ADME, organism-based; conditions: in vivo, read-out: Vdss
[5] = biological target: T2, Cytochrome P450 1A2 (Homo sapiens, UniProt P05177); test: Inhibition of CYP1A2; format: ADME
T2 sequence (P05177 whole entry): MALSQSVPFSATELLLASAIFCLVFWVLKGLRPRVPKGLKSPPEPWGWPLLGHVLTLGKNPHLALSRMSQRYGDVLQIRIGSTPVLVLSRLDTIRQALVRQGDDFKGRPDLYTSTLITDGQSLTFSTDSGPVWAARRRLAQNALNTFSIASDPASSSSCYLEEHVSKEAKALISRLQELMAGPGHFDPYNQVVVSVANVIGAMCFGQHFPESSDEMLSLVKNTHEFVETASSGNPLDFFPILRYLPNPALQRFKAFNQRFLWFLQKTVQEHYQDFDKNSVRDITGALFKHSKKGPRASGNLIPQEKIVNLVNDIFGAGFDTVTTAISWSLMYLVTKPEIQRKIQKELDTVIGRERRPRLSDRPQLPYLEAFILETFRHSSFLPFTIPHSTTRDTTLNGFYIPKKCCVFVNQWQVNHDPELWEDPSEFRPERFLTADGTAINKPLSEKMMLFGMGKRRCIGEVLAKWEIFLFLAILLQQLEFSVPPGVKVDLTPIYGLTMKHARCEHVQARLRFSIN

[6] = Intrinsic clearance in rat liver microsomes assessed per mg of protein; format: ADME, Microsome
[7] = Half life in po dosed in rat; format: ADME, organism-based; conditions: in vivo
[8] = Oral bioavailability in rat; format: ADME, organism-based; conditions: in vivo
[9] = biological target: Cytochrome P450 2C9 (Homo sapiens, UniProt P11712); test: Inhibition of CYP2C9; format: ADME
[10] = biological target: Cytochrome P450 2D6 (Homo sapiens, UniProt P10635); test: Inhibition of CYP2D6; format: ADME
[11] = biological target: Cytochrome P450 3A4 (Homo sapiens, UniProt P08684); test: Inhibition of CYP3A4; format: ADME
[12] = biological target: Cytochrome P450 2C19 (Homo sapiens, UniProt P33261); test: Inhibition of CYP2C19; format: ADME
[13] = biological target: Voltage-gated inwardly rectifying potassium channel KCNH2 (Homo sapiens, UniProt Q12809); test: Inhibition of human ERG by patch clamp assay
[14] = Genotoxicity in Salmonella Typhimurium by Ames test; format: toxicity; conditions: salmonella enterica subsp. enterica serovar typhimurium
[15] = system: Plasma; test: Drug level in Sprague-Dawley rat plasma at 1 mg/kg, po; format: ADME, organism-based; design: dose 1 mg/kg, route oral; conditions: in vivo
How it was run: (§1)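 Sprague–Dawley rats, n = 8 per dose group, fasted 20 h, then LEFA diet 24 h. Next day given po doses of 1, 10 or 30 mg/kg in 0.5% methylcellulose. Total drug concentration measured in plasma sampled 3 h post dose.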

[16] = system: Plasma; test: Free plasma concentration in Sprague-Dawley rat plasma at 1 mg/kg, po; format: ADME, organism-based; design: dose 1 mg/kg, route oral; conditions: in vivo
[17] = system: Plasma; test: Drug level in Sprague-Dawley rat plasma at 10 mg/kg, po; format: ADME, organism-based; design: dose 10 mg/kg, route oral; conditions: in vivo; how it was run: as §1
[18] = system: Plasma; test: Free plasma concentration in Sprague-Dawley rat plasma at 10 mg/kg, po; format: ADME, organism-based; design: dose 10 mg/kg, route oral; conditions: in vivo
[19] = system: Plasma; test: Drug level in Sprague-Dawley rat plasma at 30 mg/kg, po; format: ADME, organism-based; design: dose 30 mg/kg, route oral; conditions: in vivo; how it was run: as §1
[20] = system: Plasma; test: Free plasma concentration in Sprague-Dawley rat plasma at 30 mg/kg, po; format: ADME, organism-based; design: dose 30 mg/kg, route oral; conditions: in vivo
[21] = system: Rattus norvegicus; test: Reduction of desaturation index in low essential fatty acid diet model of Sprague-Dawley rat plasma at 30 mg/kg, po after 3 hrs; format: functional; design: scale not given: the % may be the effect or the level left
How it was run: (§2)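 Sprague–Dawley rats, n = 8 per dose group, fasted 20 h, then fed low essential fatty acid (LEFA) diet for 24 h. Next day dosed po in 0.5% methylcellulose vehicle. Plasma taken 3 h post dose. Stearic and oleic acid extracted from plasma and quantitated by LC/MS. DI = total oleic:stearic acid ratio; % reduction relative to vehicle group.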

[22] = system: Rattus norvegicus; test: Reduction of desaturation index in low essential fatty acid diet model of Sprague-Dawley rat plasma at 10 mg/kg, po after 3 hrs; format: functional; design: scale not given: the % may be the effect or the level left; how it was run: as §2
[23] = system: Rattus norvegicus; test: Reduction of desaturation index in low essential fatty acid diet model of Sprague-Dawley rat plasma at 1 mg/kg, po after 3 hrs; format: functional; design: scale not given: the % may be the effect or the level left; how it was run: as §2
[24] = system: Rattus norvegicus; test: Reduction of desaturation index in po dosed low essential fatty acid diet model of Sprague-Dawley rat plasma after 3 hrs; format: functional, organism-based; how it was run: as §2
[25] = system: Rattus norvegicus; test: Toxicity in low essential fatty acid diet model of Sprague-Dawley rat ocular tissue assessed as red eye formation at 1 to 30 mg/kg, po after 27 hrs; format: organism-based; design: dose 1-30 mg/kg, route oral; conditions: in vivo
How it was run: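 LEFA-diet Sprague–Dawley rats (n = 8/group) dosed po in 0.5% methylcellulose with plasma sampled at 3 h. Animals then held for observation. Ocular tissues (red eyes) assessed at 27 h post-dose.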

[26] = biological target: T1, Acyl-CoA desaturase 1; test: Inhibition of rat liver SCD1 assessed as formation of deuterated oleoylCoA by HTMS assay
How it was run: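 Rat liver microsomes as enzyme source. RapidFire high-throughput mass spectrometry quantitates deuterated oleoylCoA formed from deuterated stearoylCoA substrate.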

[27] = biological target: T3, Stearoyl-CoA desaturase (Homo sapiens, UniProt O00767); test: Inhibition of human SCD1
T3 sequence (O00767 whole entry): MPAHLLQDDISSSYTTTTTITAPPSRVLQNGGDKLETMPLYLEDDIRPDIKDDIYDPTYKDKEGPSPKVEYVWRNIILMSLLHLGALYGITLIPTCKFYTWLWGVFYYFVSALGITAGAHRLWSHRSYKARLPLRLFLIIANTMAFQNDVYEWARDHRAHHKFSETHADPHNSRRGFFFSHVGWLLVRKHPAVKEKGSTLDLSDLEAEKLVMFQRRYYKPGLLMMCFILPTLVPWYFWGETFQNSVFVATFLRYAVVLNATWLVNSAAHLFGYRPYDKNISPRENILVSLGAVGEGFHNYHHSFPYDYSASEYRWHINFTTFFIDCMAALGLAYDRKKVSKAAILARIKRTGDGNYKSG
How it was run: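 Orthogonal assay using tritiated stearoylCoA substrate and human liver microsomes as enzyme source; IC₅₀ determined.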

[28] = Apparent permeability of the compound by PAMPA; format: ADME
[29] = biological target: T4, CYP1A2 (Homo sapiens, UniProt P05177); test: Inhibition of CYP1A2 at 3 uM; format: ADME
T4 sequence (P05177 whole entry): T2 sequence (P05177 whole entry)
How it was run: (§3)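 Percent inhibition of each CYP isoform (1A2, 2C9, 2D6, 3A4) measured at […] test concentration.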

[30] = biological target: CYP2C9 (Homo sapiens, UniProt P11712); test: Inhibition of CYP2C9 at 3 uM; format: ADME; how it was run: as §3
[31] = biological target: CYP2D6 (Homo sapiens, UniProt P10635); test: Inhibition of CYP2D6 at 3 uM; format: ADME; how it was run: as §3
[32] = biological target: CYP3A4 (Homo sapiens, UniProt P08684); test: Inhibition of CYP3A4 at 3 uM; format: ADME; how it was run: as §3
[33] = biological target: hERG (Homo sapiens, UniProt Q12809); test: Displacement of [3H]-dofetilide from human ERG at 10 uM; conditions: probe [3H]-dofetilide
How it was run: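 Dofetilide binding assay; percent inhibition measured at […] test concentration.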

Chain of hERG (Q12809 whole entry): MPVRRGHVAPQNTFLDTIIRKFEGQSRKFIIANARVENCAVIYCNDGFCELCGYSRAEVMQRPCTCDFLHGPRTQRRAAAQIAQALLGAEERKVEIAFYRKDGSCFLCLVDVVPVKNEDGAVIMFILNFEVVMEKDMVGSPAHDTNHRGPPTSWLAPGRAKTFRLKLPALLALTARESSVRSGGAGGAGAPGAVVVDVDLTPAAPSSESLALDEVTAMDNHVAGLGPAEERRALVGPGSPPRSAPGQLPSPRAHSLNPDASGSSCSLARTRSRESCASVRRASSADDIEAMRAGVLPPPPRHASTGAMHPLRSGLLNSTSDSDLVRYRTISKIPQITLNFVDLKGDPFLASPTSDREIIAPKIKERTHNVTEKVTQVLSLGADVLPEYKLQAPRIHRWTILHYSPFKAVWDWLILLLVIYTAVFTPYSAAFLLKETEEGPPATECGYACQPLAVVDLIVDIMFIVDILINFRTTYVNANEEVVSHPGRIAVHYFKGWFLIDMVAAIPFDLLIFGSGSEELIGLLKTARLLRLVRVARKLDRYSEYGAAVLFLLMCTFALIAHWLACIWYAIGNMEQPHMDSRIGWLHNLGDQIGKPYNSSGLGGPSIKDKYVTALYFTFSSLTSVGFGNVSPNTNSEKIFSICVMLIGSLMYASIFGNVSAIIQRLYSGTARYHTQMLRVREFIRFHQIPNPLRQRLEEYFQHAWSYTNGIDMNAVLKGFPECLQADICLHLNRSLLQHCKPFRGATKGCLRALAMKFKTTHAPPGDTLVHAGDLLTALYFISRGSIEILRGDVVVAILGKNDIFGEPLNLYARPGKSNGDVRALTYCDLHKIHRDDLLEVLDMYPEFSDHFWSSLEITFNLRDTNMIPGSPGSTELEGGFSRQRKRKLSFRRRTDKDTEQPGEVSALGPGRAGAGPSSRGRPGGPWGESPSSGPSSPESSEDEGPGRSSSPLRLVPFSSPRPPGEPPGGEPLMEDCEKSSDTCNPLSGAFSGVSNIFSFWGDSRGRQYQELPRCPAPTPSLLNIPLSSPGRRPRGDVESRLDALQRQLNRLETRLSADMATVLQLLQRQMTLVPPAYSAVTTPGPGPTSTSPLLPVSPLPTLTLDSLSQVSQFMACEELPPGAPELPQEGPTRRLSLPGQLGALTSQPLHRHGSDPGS
Chain of Voltage-gated inwardly rectifying potassium channel KCNH2 (Q12809 whole entry): as above
Chain of Cytochrome P450 2D6 (P10635 whole entry): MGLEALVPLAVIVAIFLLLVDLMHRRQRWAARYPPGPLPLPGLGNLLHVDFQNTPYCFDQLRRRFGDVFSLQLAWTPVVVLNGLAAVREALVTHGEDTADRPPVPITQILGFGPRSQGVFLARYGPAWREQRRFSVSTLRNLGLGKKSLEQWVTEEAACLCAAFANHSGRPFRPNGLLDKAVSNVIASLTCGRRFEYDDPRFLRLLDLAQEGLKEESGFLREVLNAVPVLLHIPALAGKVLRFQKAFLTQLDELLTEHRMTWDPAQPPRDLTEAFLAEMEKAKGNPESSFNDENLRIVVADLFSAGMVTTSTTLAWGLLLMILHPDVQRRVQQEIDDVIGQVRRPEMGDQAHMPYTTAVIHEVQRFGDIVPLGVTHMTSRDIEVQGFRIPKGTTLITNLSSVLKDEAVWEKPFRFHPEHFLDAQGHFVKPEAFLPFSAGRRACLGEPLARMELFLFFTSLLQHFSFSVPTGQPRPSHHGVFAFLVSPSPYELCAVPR
Chain of CYP2D6 (P10635 whole entry): as above
Chain of CYP2C9 (P11712 whole entry): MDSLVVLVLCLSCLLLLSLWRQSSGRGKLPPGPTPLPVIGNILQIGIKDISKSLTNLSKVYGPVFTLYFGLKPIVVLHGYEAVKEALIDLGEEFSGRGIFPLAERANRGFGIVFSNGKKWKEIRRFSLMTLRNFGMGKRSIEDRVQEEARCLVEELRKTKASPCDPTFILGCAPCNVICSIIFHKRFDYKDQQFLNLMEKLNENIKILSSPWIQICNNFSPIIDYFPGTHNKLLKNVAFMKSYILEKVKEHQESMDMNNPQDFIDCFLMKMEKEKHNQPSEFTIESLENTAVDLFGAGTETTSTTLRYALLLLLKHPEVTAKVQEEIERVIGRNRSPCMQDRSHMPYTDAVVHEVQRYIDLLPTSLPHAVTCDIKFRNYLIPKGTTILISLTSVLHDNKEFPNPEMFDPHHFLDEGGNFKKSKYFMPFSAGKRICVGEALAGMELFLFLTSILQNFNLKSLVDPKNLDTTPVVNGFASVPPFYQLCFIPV
Chain of Cytochrome P450 2C9 (P11712 whole entry): as above
Chain of Cytochrome P450 3A4 (P08684 whole entry): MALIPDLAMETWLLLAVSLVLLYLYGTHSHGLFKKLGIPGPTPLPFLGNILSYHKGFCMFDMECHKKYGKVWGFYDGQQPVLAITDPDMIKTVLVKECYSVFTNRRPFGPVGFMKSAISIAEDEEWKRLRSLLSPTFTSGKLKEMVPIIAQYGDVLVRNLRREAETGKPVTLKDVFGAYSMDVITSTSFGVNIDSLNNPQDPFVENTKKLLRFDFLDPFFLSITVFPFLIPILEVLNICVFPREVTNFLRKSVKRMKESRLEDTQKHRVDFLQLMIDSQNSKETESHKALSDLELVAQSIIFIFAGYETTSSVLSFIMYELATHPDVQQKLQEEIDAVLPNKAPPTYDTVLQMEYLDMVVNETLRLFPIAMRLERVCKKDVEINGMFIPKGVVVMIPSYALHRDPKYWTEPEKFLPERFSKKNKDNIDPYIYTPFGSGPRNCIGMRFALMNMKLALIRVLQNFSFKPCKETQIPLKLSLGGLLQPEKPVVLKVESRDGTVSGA
Chain of CYP3A4 (P08684 whole entry): as above
Chain of Cytochrome P450 2C19 (P33261 whole entry): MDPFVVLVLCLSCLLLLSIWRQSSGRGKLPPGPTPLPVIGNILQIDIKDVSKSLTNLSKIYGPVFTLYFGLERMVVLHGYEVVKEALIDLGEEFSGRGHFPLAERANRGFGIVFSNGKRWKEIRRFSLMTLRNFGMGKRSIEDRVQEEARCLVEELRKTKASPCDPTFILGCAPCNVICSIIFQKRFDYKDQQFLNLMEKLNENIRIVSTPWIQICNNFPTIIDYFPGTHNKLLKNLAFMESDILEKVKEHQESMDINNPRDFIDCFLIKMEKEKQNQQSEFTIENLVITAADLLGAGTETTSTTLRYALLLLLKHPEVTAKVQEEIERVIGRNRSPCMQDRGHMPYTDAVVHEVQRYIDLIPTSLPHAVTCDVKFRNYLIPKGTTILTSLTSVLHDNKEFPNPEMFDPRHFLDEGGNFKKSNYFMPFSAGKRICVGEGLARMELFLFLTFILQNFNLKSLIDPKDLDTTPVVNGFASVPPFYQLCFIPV

SMILES: Cc1c(C(=O)N=C(N)N)ncn1Cc1ccc(Cl)cc1
IC50 [26]: 0.068 µM
IC50 [1]: 0.094 µM
IC50 [27]: 0.217 µM
Papp [28]: 2.6 ×10⁻⁶ cm/s
microsomal CLint [6]: 74.1 µL/min/mg
microsomal CLint [2]: 15.5 µL/min/mg
inhibition at 3 µM [29]: < 1%
inhibition at 3 µM [30]: < 1%
inhibition at 3 µM [31]: < 1%
inhibition at 3 µM [32]: < 1%
inhibition at 10 µM [33]: 64%

SMILES: Cn1ccc(NC(=O)c2cnn(Cc3ccc(Cl)c(C(F)(F)F)c3)c2)n1
IC50 [1]: 0.063 µM
microsomal CLint [2]: 25.9 µL/min/mg
clearance [3]: 30 mL/min/kg
Vd [4]: 0.7 L/kg
half-life [7]: 1.3 h
bioavailability [8]: 66%

SMILES: Cn1ccc(NC(=O)c2cn(Cc3cccc(OC(F)(F)F)c3)cn2)n1
IC50 [1]: 0.032 µM
IC50 [27]: 0.088 µM

SMILES: Cn1ccc(NC(=O)c2ccn(Cc3cccc(C(F)(F)F)c3)n2)n1
IC50 [1]: 2.14 µM

SMILES: Cn1ccc(NC(=O)c2cn(Cc3ccc(Cl)c(C(F)(F)F)c3)nn2)n1
IC50 [1]: 0.033 µM
microsomal CLint [2]: < 8 µL/min/mg
clearance [3]: 641 mL/min/kg
Vd [4]: 10.2 L/kg

SMILES: Cn1ccc(NC(=O)c2cn(CC3(CC4CC4)CCC3)cn2)n1
IC50 [1]: 0.101 µM

SMILES: Cn1ccc(NC(=O)c2cn(Cc3cccc(Cl)c3)cn2)n1
IC50 [1]: 0.057 µM

The remaining compounds from weak to strong by IC50 [1], led by results:

IC50 [1]: 2.75 µM
SMILES: CC(=O)NCCNC(=O)c1cn(Cc2ccc(F)c(C(F)(F)F)c2)cn1

IC50 [1]: 0.126 µM
SMILES: Cn1ccc(NC(=O)c2cn(CCc3ccccc3Cl)cn2)n1

IC50 [1]: 0.113 µM
SMILES: Cn1ccc(NC(=O)c2ncn(Cc3cccc(C(F)(F)F)c3)n2)n1

IC50 [1]: 0.063 µM
SMILES: Cn1cnc(NC(=O)c2cn(Cc3ccc(Cl)c(C(F)(F)F)c3)cn2)n1

IC50 [1]: 0.025 µM
SMILES: Cn1ncc(NC(=O)c2cn(Cc3cccc(C(F)(F)F)c3)cn2)n1

IC50 [1]: 0.016 µM
SMILES: Cn1ccc(NC(=O)c2cn(Cc3ccc(Cl)c(C(F)(F)F)c3)cn2)n1

IC50 [5]: > 30 µM
IC50 [1]: 0.0118 µM
microsomal CLint [6]: < 18 µL/min/mg
microsomal CLint [2]: < 8 µL/min/mg
clearance [3]: 43 mL/min/kg
Vd [4]: 4.5 L/kg
half-life [7]: 2.3 h
bioavailability [8]: 52%
IC50 [9]: > 30 µM
IC50 [10]: > 30 µM
IC50 [11]: > 30 µM
IC50 [12]: > 30 µM
Drug uptake [15]: 56.8 ng/mL
Cp(f) [16]: 17.6 nM
Drug uptake [17]: 1703 ng/mL
Cp(f) [18]: 533.5 nM
Drug uptake [19]: 6491 ng/mL
Cp(f) [20]: 2035 nM
SMILES: Cc1c(C(=O)Nc2ccn(C)n2)ncn1Cc1cccc(C(F)(F)F)c1
IC50 [13]: 28.9 µM
Activity [14]: Non-toxic
Activity [21]: 84%
Activity [22]: 85%
Activity [23]: 55%
Activity [24]: Dose-dependent effect
Activity [25]: Toxic

IC50 [1]: 0.011 µM
microsomal CLint [2]: < 8 µL/min/mg
clearance [3]: 463 mL/min/kg
Vd [4]: 8.1 L/kg
SMILES: Cn1ccc(NC(=O)c2cn(Cc3cccc(C(F)(F)F)c3)cn2)n1
